# Compound activity deposited in PubChem by Broad Institute.
# esBAF inh – blocks esBAF chromatin remodeling in mouse ES cells; Bmi1-luciferase knock-in reporter, 24 h; 100% = twice the neutral-well signal; hit rate 2% among 350,000; reporter increase, % at 12.5 µM; in the data active = activation above about 40%;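 note: 0% = median of the plate's neutral control wells and 100% = double that signal; a rise in the Bmi1 reporter signal indicates esBAF inhibition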
# MITF act – activators of MITF-driven TRPM1 promoter activity in SK-MEL-5 cells. activation, % at 12.5 µM. hit rate 0.75% among 300,000. AID 588334. SK-MEL-5 TRPM1-promoter luciferase, 24 h; % of positive control, neutral wells = 0;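 active = mean activation of at least 80% with every replicate also reaching 80%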;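 note: 0% = neutral control wells and 100% = parthenolide positive control wells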
# Cneo AK release – Cryptococcus neoformans lysis via adenylate kinase release; AID 651654; hit rate 0.2% among 360,000; C. neoformans lysis, adenylate kinase release luminescence, 4 h; normalised: neutral wells 0, clomiphene wells 100; lysis activity, % at 15 µM;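 active = mean lysis activity across replicates of at least 80%, whatever share of replicates individually reach that level; inactive = mean lysis activity below 80%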
#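 Material: C. neoformans cells | Amount: Yeast cell density of 5 × 10^6 cells/mL | Medium: Fresh YPD growth medium | Dosing: Single dose | Times: Static 4 h at 37 °C with compound, 1 h detection | Detection: AK luminescence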
# ERAP1 inh – blocks human ERAP1 aminopeptidase activity; Q9NZ08; recombinant ERAP1, Leu-AMC fluorescence, 60 min; inhibition, % at 10.7 µM; hit rate 0.15% among 340,000;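 active = mean replicate inhibition of at least 30%, or all replicates individually reaching that 30% level; inactive = mean below 30% and not every replicate reaching it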;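 note: 0% = neutral control wells and 100% = L-leucinethiol positive control wells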
# Env fusion inh – HIV envelope-mediated fusion inhibition; HeLa-JRFL Env/CEM21 cell fusion, luciferase; hit rate 1.1% among 360,000; AID 651610; inhibition, % at 12.3 µM;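 active = mean replicate inhibition score of at least 50 and every replicate individually at or above 50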;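 note: 0% = plate neutral controls and 100% = maraviroc near 300 nM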
# Wnt bcat act – Wnt/beta-catenin pathway activation; hit rate 1.2% among 300,000; activation, % at 9.35 µM; Wnt/beta-catenin reporter cell assay, activator, plate reader; in the data active = activation above about 30%, passing the limit was not always enough;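 note: 0% = neutral control wells and 100% = positive control wells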
# Numbers without * were called inactive; u = inconclusive; x = no result shown; ! = not confirmed by another sample; [ ] = another dose, or the depositor's remark. Sampled rows, rich in hits. Any-hit rate of the full collection: about 3.5%.
SMILES,esBAF inh,MITF act,Cneo AK release,ERAP1 inh,Env fusion inh,Wnt bcat act
O=C(NCC1CCCO1)c1ccc2c3n(nc2c1)-c1ccccc1CO3 (stereo unspecified),69.8*,u,-6.4,x,-131.1,u
C[C@@H]1CN([C@@H](C)CO)C(=O)c2cc(-c3cccnc3)cnc2O[C@H]1CN(C)C(=O)c1ccccc1F,-4.0,x,-2.2,1.8,-30.2[16.7 µM],x
CC(=O)Nc1ccc2nc(NC(=O)COc3ccccc3Cl)sc2c1,59.5*,89.2*,1.9,2.6,-20.1,9.5
NC(=S)N=Nc1c(O)cc(O)c2[nH]c(=O)ccc12,-49.7,7.5,x,51.9*,-2.5,0.2
O=c1c(=NNc2ccccc2Cl)c(=O)c2ccccc12,-13.6,-29.5,-1.2,-1.2,x,-5.6
CCc1ccc(C(=O)CSc2nnc(C3CC3)n2C2CC2)cc1,40.9*,39.0,-0.1,-1.8,x,-5.1
COc1ccc(/C=C2\CCC(C3CCCC3)C2=O)cc1OC (stereo unspecified),30.3,73.6,1.5,1.3,19.8,33.5*
Cc1ccc(-c2cc(C(=O)NCc3ccccn3)c3ccccc3n2)cc1C,48.4*,32.9,-10.0,-0.5,x,x
Cc1ccc2nc(NC(=O)C3CCN(S(=O)(=O)c4cccs4)CC3)sc2c1,-1.3,-21.8,5.5,x,79.8*,x
CCC(=O)N1C[C@H](O)COC[C@H]2O[C@H](CC(=O)NCc3ccc(Oc4ccccc4)cc3)CC[C@@H]21,8.2,x,4.5,0.7,-2.9[16.7 µM],x
COc1ccc(Cc2nc3ccc(C(=O)N(C)CCO)cc3o2)cc1,1.2,-12.5,3.7,-0.3,-22.9,-0.8
S=C(Nc1ccccn1)c1ccccn1,5.3,x,-0.5,x,x,-3.4
c1ccc(N2CCN(c3nc4cc5c(cc4s3)OCO5)CC2)cc1,49.4*,19.8,-1.2,x,-33.5,19.0
NC(=O)c1ccsc1NC(=O)c1cccs1,46.8*,26.8,-4.6,x,-72.5,22.5
c1coc(CSc2ncnc3c2oc2ccccc23)c1,55.8*,x,-3.3,x,-21.3,35.0*
Cc1nc2c3cc(Cl)ccc3n(CCN3CCCCC3)c2s1,51.2*,-23.2,3.9,x,x,x
N#C[C@H]1[C@@H](c2ccccc2/C=C/c2ccccc2)[C@@H](CO)N1S(=O)(=O)c1ccccc1,x,x,x,0.3,x,x
COc1cc(CNS(=O)(=O)c2ccc3c(c2)CC(C)N3C(=O)C2CCC2)cc(OC)c1OC (stereo unspecified),10.3,-19.5,0.2,1.0,56.7*,-4.8
Cc1ccc(NC(CC(=O)c2ccccc2)c2ccc(F)cc2)cc1 (stereo unspecified),x,47.3,x,x,-13.7,10.5
CCOC(=O)c1ccc(N/C=C/C(=O)C(C)(C)C)cc1,x,56.8,x,3.7,-7.0,77.6*
COC(=O)[C@H](Cc1ccccc1)NC(=O)NCc1ccc(C)cc1,-3.1,x,-3.6,-2.1,-2.6,51.2*
C[C@H](CO)N1C[C@H](C)[C@@H](CN(C)Cc2ccc(C(=O)Nc3ccccc3N)cc2)Oc2ccc(NC(=O)Nc3ccc(C(F)(F)F)cc3)cc2C1=O,-9.3,x,0.5,0.1,x,x
CN1CCN(C(=O)C[C@@H]2C[C@@H]3c4cc(NC(=O)NC5CCCC5)ccc4O[C@@H]3[C@H](CO)O2)CC1,3.1,x,-58.6,-0.7,7.1[16.7 µM],x
Cc1cccc(NC(=O)CSc2nnc(-c3ccccc3C)o2)c1,44.5*,79.7,5.6,x,-306.2,x
NC(=O)C1CC(=O)N(c2ccc(OCC(=O)Nc3ccc(F)cc3)cc2)C1 (stereo unspecified),6.3,8.3,-0.3,1.2,x,3.1
O=C(C[C@@H]1CC[C@H]2[C@@H](COC[C@@H](O)CN2Cc2ccc(Cl)cc2)O1)NCc1cccc(F)c1,-6.5,x,103.6*,1.7,x,x
COc1ccc(CN(C)C[C@@H]2Oc3ccc(NS(=O)(=O)c4ccccc4)cc3C(=O)N([C@H](C)CO)C[C@H]2C)cc1,-3.3,x,-1.1,0.3,x,x
